# Bioassay records: PubChem, several laboratories
# T cell modulator = modulators of CD8 T cell-vesicle binding, primary screen, mouse 2C CD8+ T cells, flow cytometry | response (vesicle binding), % at 7 µM | 2C CD8+ T cell-vesicle binding; stronger effect = lower value | 0.068% of 330,000 active;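 active = response, share of CD8 T cells binding vesicles, and their 90th percentile fluorescence all below set limits, cut at about 80% in these data, passing the limit was not always enough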;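 note: values below 100% mean blocked vesicle binding to the CD8+ T cells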
#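 Benchmarks: naked versus QL9-loaded vesicles / Assay system: purified 2C TCR transgenic mouse naive CD8+ T cells / Technique: high-throughput flow cytometry with anti-B7-1 and anti-CD8 staining / Timing: Cell–vesicle co-incubation 1.5 h at 37 °C, staining 20 min on ice / Read-out: percent CD8+ FL2 mean versus row control / Probe or stimulus: QL9-loaded Drosophila micro-vesicles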
# MIN6 prolif-1 = inducers of MIN6 beta-cell proliferation, primary screen, ATP luminescence, uHTS; proliferation, % at 10 µM; MIN6 cells proliferation, ATPlite luminescence, 48 h; cells starved in 0.2% serum; 100% = growth in 10% serum; 0.29% of 330,000 active;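 active = compounds whose signal lies at least 3.5 SD above the mean of all wells on their plate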
# NTR1 agonist = agonists of human NTR1, primary screen, imaging, U2OS cells, beta-arrestin-GFP, high content; NTR1-U2OS beta-arrestin-GFP spot imaging, agonist mode; activation, % at 20 µM; AID 493036, 2011; Neurotensin receptor type 1 (Homo sapiens), P30989; 0.17% of 330,000 active;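 active = activation at or above 40% of the spot to cytoplasm intensity ratio, with at least 20 cells analyzed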
# Target sequence (P30989 whole entry, looked up): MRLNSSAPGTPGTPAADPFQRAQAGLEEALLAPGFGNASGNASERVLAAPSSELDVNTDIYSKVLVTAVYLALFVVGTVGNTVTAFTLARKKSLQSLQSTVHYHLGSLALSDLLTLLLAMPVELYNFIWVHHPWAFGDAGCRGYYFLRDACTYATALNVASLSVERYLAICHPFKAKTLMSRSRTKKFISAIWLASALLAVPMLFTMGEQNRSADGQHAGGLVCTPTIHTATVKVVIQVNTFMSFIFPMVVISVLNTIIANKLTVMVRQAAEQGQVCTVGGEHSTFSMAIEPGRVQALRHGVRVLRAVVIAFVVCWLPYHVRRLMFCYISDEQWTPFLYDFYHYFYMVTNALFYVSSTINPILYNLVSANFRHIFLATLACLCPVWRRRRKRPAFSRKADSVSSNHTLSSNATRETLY
# Xi reactivation = activators of inactive X chromosome reactivation, primary screen, imaging, XiGFP fibroblasts, GFP high-content imaging, set 2; XiGFP mouse fibroblasts, % GFP-positive cells imaging, 3 d; cells co-treated with 5-aza-dC sensitizer; scaled so ellipticine positive control = 100%; activation, % at 7.58 µM; 0.055% of 360,000 active; AID 743238, 2013;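 active = mean normalized replicate activation at least 10% and every replicate at or above 10%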
#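 System: 68-5-11 XiGFP fibroblast line; Timing: 3 days compound exposure; Compound dosing: one concentration, pinned; Benchmarks: positive control ellipticine, 6 µM final; Buffer or medium: DMEM containing 5-aza-dC.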
# Arrestin-AP2 inh = inhibitors of beta-arrestin/AP2 binding, primary screen, biochemical, GPCR trafficking, flow cytometry; beta-arrestin 1 C-terminal peptide binding to AP2 beta2-adaptin appendage (human); AID 504490, 2011; inhibition, % at 10 µM; FITC-arrestin peptide / GST-AP2 beads; AP2 beta2 appendage carries R879A mutation; 0.31% of 340,000 active;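 active = inhibition above a set limit, near 3 SD of compounds lacking own fluorescence, cut at about 54% in these data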
#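 System: GST-AP2 R879A bound to glutathione beads, E. coli-expressed. Also added: 50 nM FITC-arrestin peptide. Schedule: compound with beads 12 min RT, then probe 1 h RT. Signal: bead flow cytometry, FITC channel. Read-out basis: percent response.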
# V-ATPase pHluor = regulators of yeast V-ATPase proton pumping, primary screen, pHLuorin cytosolic pH fluorescence; S. cerevisiae; response, % at 10 µM; 0.37% of 350,000 active; AID 504577, 2011; in the data active = response mostly above about 7.3%, no sharp cut-off; inactive = mostly below about 5.4%; note: actives read high
# MIN6 prolif-2 = inducers of beta-cell proliferation in MIN6, confirmation, MIN6 cells, mouse; shares compounds with MIN6 prolif-1; ATPlite luminescence, 48 h; cells kept in 0.2% serum; scaled between 0.2% and 10% serum; proliferation increase, % at 50 µM; 920 tested, under 10 active; AID 463095, 2010;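 active = proliferation increase above 40% at any of the four tested concentrations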
# Numbers stand for hits; 0 = inactive; - = not tested or not shown. Hits are enriched below; roughly 0.89% of the tested compounds scored in any of these assays.
SMILES,T cell modulator,MIN6 prolif-1,NTR1 agonist,Xi reactivation,Arrestin-AP2 inh,V-ATPase pHluor,MIN6 prolif-2
Cc1ccc(C)c(C(=O)COC(=O)C2CCN(c3ccc(C(F)(F)F)cn3)CC2)c1,0,0,0,0,0,0,-
c1cncc(-c2nc(N3CCOCC3)c3ccccc3n2)c1,0,4.8,0,-,0,0,0
O=c1[nH]c(=O)n([C@H]2C[C@H](O)[C@@H](CO)O2)cc1C(F)(F)F,0,0,0,25,0,0,-
O=C(O)c1ccc(Cl)c(S(=O)(=O)NCC2CCCO2)c1 (centres undefined),0,7.3,0,-,0,0,0
CC(C)NC(=O)N[C@H]1CC[C@@H](CCNS(=O)(=O)c2ccc(Cl)cc2)O[C@@H]1CO,-,-,-,0,-,-,-
Cc1ccc(S(=O)(=O)/N=C2/NC(=O)/C(=C\c3ccccc3)S2)cc1,0,0,0,0,0,0,-
Cc1[nH]c(-c2ccco2)nc1C(=O)O,0,0,0,-,0,23,-
Cc1ccc(C)c(SCC(=O)NC(=O)NC2CCCC2)c1,0,0,0,0,0,0,-
COc1ccc2c(n1)Sc1nc3ccccc3nc1N2,0,-,-,68,0,0,-
CCC/C=C/c1ccc(CN2C(CC(C)C)C(=O)N(Cc3cn(CCC4OCCCO4)nn3)CCS2(=O)=O)cc1 (centres undefined),-,-,-,0,-,0,-
COc1ccc(-c2c(C(C)=O)c(C)nc3sc4c(c23)NC(c2ccccc2)NC4=O)cc1 (centres undefined),0,0,0,-,0,0,-
COc1cc2c(cc1OC)/C(=C/C(=O)c1ccc([N+](=O)[O-])c(C)c1)NCC2,-,11,0,0,0,0,0
CCN1CCN(C(=O)C2CCN(S(=O)(=O)c3ccc(SC)cc3)CC2)CC1,0,16,0,0,0,0,0
CN(C)S(=O)(=O)c1ccc(Cl)c(NC(=O)COC(=O)CN2C(=O)NC(C)(C)C2=O)c1,0,0,0,0,0,0,-
COc1ccc(/C=C2\SC(=S)N(CCCCCC(=O)Nc3cc(C)on3)C2=O)cc1OC,0,0,0,0,0,0,-
CCC(NC(C)C)C(O)c1ccc(O)c2[nH]c(=O)ccc12 (centres undefined),0,19,0,-,0,0,0
Cc1ccc(CNC(=O)C2CCCN(c3ncnc4c3nc3n4CCCCC3)C2)cc1 (centres undefined),0,14,0,0,0,0,0
Fc1cccc(Cl)c1/C=N/Nc1ccccn1,0,0,0,0,0,0,-
CCN(CC(=O)Nc1c(F)cccc1F)C(=O)Cn1[nH]c(=O)c2ccccc2c1=O,0,11.3,0,0,0,0,0
O=C(C[C@@H]1C[C@@H]2c3cc(NC(=O)Nc4ccccc4)ccc3O[C@@H]2[C@@H](CO)O1)NCc1cccc(F)c1,-,-,-,0,-,-,-
CCN1CN(CCc2ccccc2)CNC1=S,0,9.3,0,0,0,0,0
CNc1nc(NN)nc(Nc2ccccc2)n1,0,0,0,0,0,0,-
CN(c1nc2nonc2nc1NC1CC1)C1CCOC1 (centres undefined),0,7.6,0,0,0,0,0
C[C@@H]1CN([C@H](C)CO)C(=O)c2cc(C#Cc3ccccc3)cnc2O[C@H]1CN(C)C(=O)CCN1CCCCC1,-,-,-,0,-,-,-
CCOC(=O)C1CCCN(C2CC(=O)N(c3ccccc3)C2=O)C1 (centres undefined),0,0,0,0,0,0,-
SMILES,T cell modulator,MIN6 prolif-1,NTR1 agonist,Xi reactivation,Arrestin-AP2 inh,V-ATPase pHluor,MIN6 prolif-2
CCn1c(SCC(=O)N=Nc2c(O)[nH]c3ccccc23)nc2ccccc21,0,0.0,0,0,0,0,0
COc1ccc(C(=O)c2c(NC(C)=O)sc3c2CCN(C(=O)OC(C)(C)C)C3)cc1,0,0,0,0,0,0,-
C[C@H]1CN([C@@H](C)CO)C(=O)c2cccc(NC(=O)Nc3ccc4c(c3)OCO4)c2O[C@H]1CN(C)S(=O)(=O)c1cn(C)cn1,-,-,-,0,-,-,-
CCOC(=O)/C(C#N)=C1/C=C(C)c2ccccc2N1,0,7.1,0,0,0,0,0
CCCCCOC(=O)Cn1c(N2CCCCCC2)nc2c1c(=O)[nH]c(=O)n2C,0,9.2,0,-,0,0,0
Cc1cc(C(=O)OCc2nc3ccccc3s2)c(C)o1,0,8.7,0,-,0,0,0
CSc1ccccc1C(=O)Nc1cc(C)cc(C)c1,0,0,0,-,0,0,-
Cc1ccc(C2=NNC(C(O)C(O)C(O)CO)S2)cc1 (centres undefined),0,5.8,0,-,0,0,0
O=C(NC1CCC1)[C@H]1N[C@H]2c3ccc(-c4cccc(F)c4)c(=O)n3C[C@H]2[C@@H]1CO,-,-,-,0,-,-,-
C[C@H]1CCCCO[C@H](CN(C)Cc2ccc3c(c2)OCO3)[C@@H](C)CN([C@@H](C)CO)C(=O)c2cc(NS(=O)(=O)c3cccs3)ccc2O1,-,-,-,0,-,-,-
CC(c1nccs1)N(C)c1nc2nonc2nc1NC1CC1 (centres undefined),0,0,0,0,0,0,-
CCN(CC)c1cnn(C/C(=N\OC)c2ccc(Cl)cc2)c(=O)c1Br,0,7.5,0,-,0,0,0
CCCNC(=O)N1CC(=O)N2[C@H](CO)[C@H](c3ccc(C#Cc4ccccc4)cc3)[C@@H]2C1,-,-,-,0,-,-,-
CN1c2ccc(-c3ccc(F)cc3)cc2[C@@H]2[C@@H](CCN2C(=O)CC2CC2)[C@H]1CO,-,-,-,0,-,-,-
COc1ccc(C2NN=C(c3ccc(C)cc3)S2)cc1 (centres undefined),0,-,-,0,0,0,-
C[C@H]1CN([C@@H](C)CO)C(=O)Cc2cc(NC(=O)CCN3CCOCC3)ccc2O[C@H]1CN(C)S(=O)(=O)c1ccc(Cl)cc1,-,-,-,0,-,-,-
CCCNC(=O)Nc1ccc2c(c1)C(=O)N(C)C[C@@H](OC)[C@H](C)CN(CCC(F)(F)F)[C@H](C)CO2,-,-,-,0,-,-,-
Cc1ccc(SCCC(=O)N2CCOCC2)cc1,0,5.1,0,-,0,0,0
CNc1nc(Nc2ccccc2)nc(OCC(F)(F)F)n1,0,7.0,0,0,0,0,0
CC(C)=C1C2CCC1C1C(=O)N(c3nccs3)C(=O)C21 (centres undefined),0,0,0,0,0,0,-
